Test results as given in ChEMBL document CHEMBL1141376, “New fluorescent adenosine A1-receptor agonists that allow quantification of ligand-receptor interactions in microdomains of single living cells” (J Med Chem, 2007).

What was measured:
[1] = target: T1, Adenosine receptor A1 (Homo sapiens) (UniProt P30542); test: Ratio of pEC50 to pKd at human adenosine A1 receptor in CHO cells; format: cell-based
T1 sequence (whole entry): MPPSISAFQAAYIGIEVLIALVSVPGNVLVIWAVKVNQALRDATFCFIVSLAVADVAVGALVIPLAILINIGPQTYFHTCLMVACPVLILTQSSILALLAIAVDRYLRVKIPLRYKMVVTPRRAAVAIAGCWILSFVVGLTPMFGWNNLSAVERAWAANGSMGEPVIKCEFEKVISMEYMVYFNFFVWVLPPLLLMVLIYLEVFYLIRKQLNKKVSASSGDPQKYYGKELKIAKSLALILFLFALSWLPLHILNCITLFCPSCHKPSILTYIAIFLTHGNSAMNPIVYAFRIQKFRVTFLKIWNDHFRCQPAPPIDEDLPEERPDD
Summary of the method: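 Derived as the difference between -log EC50 from forskolin (3 µM)-stimulated [3H]-cAMP inhibition in CHO-A1H cells and -log KD from inhibition of 1 nM [3H]-DPCPX binding to intact CHO-A1H cells.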

[2] = target: T1, Adenosine receptor A1 (Homo sapiens); test: (§1) Displacement of [3H]DPCPX from human adenosine A1 receptor in CHO cells; format: cell-based; conditions: concentration not given here
Summary of the method: (§2)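 Whole confluent CHO-A1H cells in serum-free DMEM/F12 with competing ligand plus [3H]-DPCPX 1 nM final, 2 h at 37 °C in 5% CO2. Nonspecific binding with 10 µM XAC. Washed twice with cold PBS, scintillant added, counted.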

Adenosine receptor A1 [3] = target: T2, Adenosine receptor A1 (Homo sapiens, UniProt P30542); test: as §1; format: cell-based; summary of the method: as §2
T2 sequence (P30542 whole entry): T1 sequence (whole entry)

[4] = target: T1, Adenosine receptor A1 (Homo sapiens); test: (§3) Agonist activity at adenosine A1 receptor assessed as inhibition of forskolin-stimulated [3H]cAMP accumulation in CHO cells; format: functional, cell-based; conditions: concentration not given here
Summary of the method: (§4)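 Clonal CHO cells stably expressing human A1 (CHO-A1H) or human A3 (CHO-A3) grown to confluence in 24-well dishes. Labelled with [3H]adenine 2 h at 37 °C in HEPES-buffered Hank's, washed, rolipram 10 µM 15 min. Agonist 5 min, then forskolin 3 µM a further 10 min. Stopped with HCl; [3H]-cAMP isolated on alumina columns, scintillation counted. pEC50 from sigmoidal fits; triplicate determinations.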

Adenosine receptor A1 [5] = target: T2, Adenosine receptor A1; test: as §3; format: functional, cell-based; summary of the method: as §4
Adenosine receptor A1 [6] = target: T2, Adenosine receptor A1; test: Activity at human adenosine A1 receptor assessed as inhibition of forskolin-stimulated cAMP accumulation in CHO cells; format: functional, cell-based; summary of the method: as §4
Adenosine receptor A3 = target: T3, Adenosine receptor A3 (Homo sapiens, UniProt P0DMS8); test: Activity at human adenosine A3 receptor assessed as inhibition of forskolin-stimulated cAMP accumulation in CHO cells; format: functional, cell-based; summary of the method: as §4
T3 sequence (P0DMS8 whole entry): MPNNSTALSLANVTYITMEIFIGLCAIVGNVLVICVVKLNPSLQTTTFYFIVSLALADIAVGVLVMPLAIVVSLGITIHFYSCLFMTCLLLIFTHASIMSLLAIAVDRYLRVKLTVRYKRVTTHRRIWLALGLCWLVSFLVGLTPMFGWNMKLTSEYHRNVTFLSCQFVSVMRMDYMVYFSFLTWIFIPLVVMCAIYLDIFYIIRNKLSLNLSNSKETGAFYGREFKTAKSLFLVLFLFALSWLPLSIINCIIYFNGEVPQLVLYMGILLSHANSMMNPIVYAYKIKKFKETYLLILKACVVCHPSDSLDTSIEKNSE

Adenosine receptor A2b = target: T4, Adenosine receptor A2b (Homo sapiens, UniProt P29275); test: Activity at human adenosine A2B receptor assessed as stimulation of [3H]cAMP accumulation in CHO cells; format: functional, cell-based
T4 sequence (P29275 whole entry): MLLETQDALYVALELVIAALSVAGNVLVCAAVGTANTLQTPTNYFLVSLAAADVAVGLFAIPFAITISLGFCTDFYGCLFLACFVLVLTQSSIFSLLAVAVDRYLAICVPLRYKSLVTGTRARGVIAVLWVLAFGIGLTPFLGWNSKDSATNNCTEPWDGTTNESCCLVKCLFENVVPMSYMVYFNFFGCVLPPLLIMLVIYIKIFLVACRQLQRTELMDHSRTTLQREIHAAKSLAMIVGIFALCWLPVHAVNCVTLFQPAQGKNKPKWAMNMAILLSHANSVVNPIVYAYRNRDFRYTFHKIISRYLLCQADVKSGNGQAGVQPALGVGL
Summary of the method: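 CHO cells expressing human A2B receptor, confluent in 24-well dishes, [3H]adenine-labelled 2 h at 37 °C in HEPES-buffered Hank's, then rolipram 10 µM 15 min. Agonist added 10 min without forskolin. HCl termination, alumina-column isolation of [3H]-cAMP, scintillation counting. pEC50 by sigmoidal curve fitting; each experiment in triplicate.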

Adenosine receptor A2a = Adenosine receptor A2a (Homo sapiens, UniProt P29274); test: Activity at human adenosine A2A receptor assessed as stimulation of [3H]cAMP accumulation in CHO cells; format: functional, cell-based
Adenosine receptor A2a, sequence (P29274 whole entry): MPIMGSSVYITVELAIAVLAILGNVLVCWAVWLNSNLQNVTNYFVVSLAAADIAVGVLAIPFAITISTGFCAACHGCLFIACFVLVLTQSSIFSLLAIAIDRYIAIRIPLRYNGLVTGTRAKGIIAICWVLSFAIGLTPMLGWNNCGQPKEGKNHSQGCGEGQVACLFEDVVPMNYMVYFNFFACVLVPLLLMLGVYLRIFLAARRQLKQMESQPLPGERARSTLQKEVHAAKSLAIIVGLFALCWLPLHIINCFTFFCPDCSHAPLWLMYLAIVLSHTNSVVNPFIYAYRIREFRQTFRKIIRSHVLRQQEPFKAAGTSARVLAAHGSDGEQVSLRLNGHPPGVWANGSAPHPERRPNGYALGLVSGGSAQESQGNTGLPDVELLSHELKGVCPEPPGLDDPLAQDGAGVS

Row | SMILES | Ratio [1] | inhibition [2] | Kd (Adenosine receptor A1 [3]) | inhibition [4] | EC50 (Adenosine receptor A1 [5]) | EC50 (Adenosine receptor A1 [6]) | EC50 (Adenosine receptor A3) | EC50 (Adenosine receptor A2b) | EC50 (Adenosine receptor A2a)
1 | O=C(CCCCCNC(=O)COc1ccc(/C=C/C2=[N+]3C(=Cc4ccc(-c5cccs5)n4[B-]3(F)F)C=C2)cc1)NCCCCNc1ncnc2c1ncn2[C@@H]1O[C@H](CO)[C@@H](O)[C@H]1O | 1.64 | 48.1% | 224 nM | 96% | 5.13 nM | – | – | – | –
2 | CCNC(=O)[C@H]1O[C@@H](n2cnc3c(NCCCCNC(=O)CCCCCNC(=O)COc4ccc(/C=C/C5=[N+]6C(=Cc7ccc(-c8cccs8)n7[B-]6(F)F)C=C5)cc4)ncnc32)[C@H](O)[C@@H]1O | 1.67 | 49.3% | 158 nM | 99% | 3.39 nM | 3.39 nM | 2.69 nM | 2040 nM | 174 nM
3 | CCNC(=O)[C@H]1O[C@@H](n2cnc3c(NCCCNC(=O)CCCCCNC(=O)COc4ccc(/C=C/C5=[N+]6C(=Cc7ccc(-c8cccs8)n7[B-]6(F)F)C=C5)cc4)ncnc32)[C@H](O)[C@@H]1O | 2.55 | 50.9% | 245 nM | 92% | 0.692 nM | – | – | – | –
4 | CCNC(=O)[C@H]1O[C@@H](n2cnc3c(N)ncnc32)[C@H](O)[C@@H]1O | – | 83.3% | – | 98% | – | – | – | – | –
5 | CCNC(=O)[C@H]1O[C@@H](n2cnc3c(NCCCCCCCCNC(=O)CCCCCNC(=O)COc4ccc(/C=C/C5=[N+]6C(=Cc7ccc(-c8cccs8)n7[B-]6(F)F)C=C5)cc4)ncnc32)[C@H](O)[C@@H]1O | – | – | – | 77% | 12 nM | – | – | – | –
6 | CCNC(=O)[C@H]1O[C@@H](n2cnc3c(NCCCCCNC(=O)CCCCCNC(=O)COc4ccc(/C=C/C5=[N+]6C(=Cc7ccc(-c8cccs8)n7[B-]6(F)F)C=C5)cc4)ncnc32)[C@H](O)[C@@H]1O | – | – | – | 96% | 0.708 nM | – | – | – | –
